# Measurements reported in ChEMBL document CHEMBL4130603, “Anti-inflammatory Grayanane Diterpenoids from the Leaves of Rhododendron molle” (J Nat Prod, 2018).
# Experiments:
# [1] = Cytotoxicity against mouse RAW264.7 cells assessed as survival rate at 200 uM measured in presence of LPS by MTT assay relative to control; assay type: cell-based; conditions: read-out: Survival
# How it was run: (§1)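 RAW 264.7 mouse macrophages treated with compound at 200 μM, with or without 1 μg/mL LPS. Viability read by MTT and expressed as survival rate (%). Values are means ± SD, n = 3.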
# RAW264.7 [2] = test: Antiinflammatory activity in mouse RAW264.7 cells assessed as inhibition of LPS-induced nitric oxide production at 40 uM by griess assay relative to control; assay type: functional
# How it was run: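 LPS-stimulated RAW 264.7 mouse macrophages; nitric oxide production measured; single-concentration screen of inhibition relative to control. Dexamethasone as positive control.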
# RAW264.7 [3] = test: Antiinflammatory activity in mouse RAW264.7 cells assessed as inhibition of LPS-induced nitric oxide production by griess assay; assay type: functional, cell-based
# How it was run: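 RAW 264.7 mouse macrophages induced with LPS; NO production measured over five test concentrations to derive IC50; means ± SD, n = 3; dexamethasone positive control.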
# [4] = Cytotoxicity against mouse RAW264.7 cells assessed as survival rate at 200 uM measured in absence of LPS by MTT assay relative to control; assay type: cell-based; conditions: read-out: Survival; how it was run: as §1
# RAW264.7 [5] = test: Cytotoxicity against mouse RAW264.7 cells at 200 uM measured in presence of LPS by MTT assay; assay type: cell-based; conditions: raw264.7, 200 µM
# How it was run: (§2)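 MTT viability of RAW 264.7 mouse macrophages exposed to compound at 200 μM, with or without 1 μg/mL LPS; reported as cell survival rate (%).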
# RAW264.7 [6] = test: Cytotoxicity against mouse RAW264.7 cells at 200 uM measured in absence of LPS by MTT assay; assay type: cell-based; conditions: raw264.7, 200 µM; how it was run: as §2
SMILES,viability at 200 µM [1] [%],inhibition at 40 µM (RAW264.7 [2]) [%],IC50 (RAW264.7 [3]) [µM],viability at 200 µM [4] [%],Activity (RAW264.7 [5]),Activity (RAW264.7 [6])
CC1(C)[C@@H](O)[C@H](O)[C@H]2[C@](C)(O)[C@@H]3CC[C@@H]4[C@@H](O)[C@@]3(C[C@@H](O)[C@@]21O)C[C@@]4(C)O,90.4,> 50,8,97,,
CC(=O)O[C@@H]1[C@H]2CC[C@H]3[C@@](C)(O)[C@@H]4[C@@H](O)[C@H](O)C(C)(C)[C@@]4(O)[C@H](OC(C)=O)C[C@@]13C[C@@]2(C)O,93.9,> 50,10.3,97.4,,
CC(=O)O[C@@H]1C[C@]23C[C@@](C)(O)[C@H](CC[C@H]2[C@@](C)(O)[C@@H]2[C@@H](Cl)[C@H](O)C(C)(C)[C@@]12O)[C@H]3O,95.2,> 50,5.8,99.3,,
C[C@@H]1C[C@H]2[C@@H]3CCC4=CC(=O)C=C[C@]4(C)[C@@]3(F)[C@@H](O)C[C@]2(C)[C@@]1(O)C(=O)CO [DEXAMETHASONE],97.1,,0.8,97.7,,
C=C1C[C@@]23C[C@@H](O)[C@@]4(O)C([C@@H]5O[C@@H]5C4(C)C)[C@](C)(O)[C@@H]2CC[C@@H]1[C@H]3O (stereo partly specified),,,> 40,,Non-Toxic,Non-Toxic
C=C1[C@@H]2CC[C@@H]3C[C@@]2(C[C@@H](O)[C@@]2(O)[C@H]1C[C@H](O)C2(C)C)C[C@@]3(C)O,93.8,> 50,3.5,96.4,,
CC(=O)O[C@@H]1C[C@]23C=C(C)[C@H](CC[C@H]2[C@@](C)(O)[C@@H]2[C@@H]4O[C@@H]4C(C)(C)[C@@]12O)[C@H]3O,,,> 40,,Non-Toxic,Non-Toxic
C=C1[C@@H]2[C@@H]3O[C@@H]3C(C)(C)[C@@]2(O)[C@H](O)C[C@]23C[C@@](C)(O)[C@H](CC[C@@H]12)[C@H]3O,92,> 50,35.4,90.3,,
CO[C@H]1[C@H](O)C(C)(C)[C@@]2(O)[C@H](OC(C)=O)C[C@]34C[C@@](C)(O)[C@H](CC[C@H]3[C@@](C)(O)[C@H]12)[C@H]4OC(C)=O,,,> 40,,Non-Toxic,Non-Toxic
C=C1[C@@H]2CC[C@@H]3C[C@@]2(C[C@@H](O)[C@@]2(O)[C@H]1C[C@H](O)[C@]2(C)CO)C[C@@]3(C)O,,,> 40,,Non-Toxic,Non-Toxic
C=C1[C@@H]2[C@@H](O)[C@H](O)C(C)(C)[C@@]2(O)[C@H](OC(C)=O)C[C@]23C[C@@](C)(O)[C@H](CC[C@@H]12)[C@H]3O,,,> 40,,Non-Toxic,Non-Toxic
CC1(C)[C@H]2O[C@H]2[C@H]2[C@](C)(O)[C@@H]3CC[C@@H]4[C@@H](O)[C@@]3(C[C@@H](O)[C@@]21O)C[C@@]4(C)O,98.4,> 50,7,96.5,,
CC(=O)O[C@@H]1C[C@@]23C[C@]4(C)O[C@@H](C[C@@H]4[C@H]2O)[C@H]3[C@@](C)(O)C2[C@@H]3O[C@@H]3C(C)(C)[C@]21O (stereo partly specified),,,> 40,,Non-Toxic,Non-Toxic
C=C1[C@@H]2[C@@H](OC)[C@H](O)C(C)(C)[C@@]2(O)[C@H](OC(C)=O)C[C@]23C[C@@](C)(O)[C@H](CC[C@@H]12)[C@H]3O,,,> 40,,Non-Toxic,Non-Toxic
C=C1C[C@@]23C[C@@H](OC(C)=O)[C@@]4(O)[C@@H]([C@@H](O)[C@H](O)C4(C)C)[C@](C)(O)[C@@H]2CC[C@@H]1[C@H]3O,,,> 40,,Non-Toxic,Non-Toxic
C=C1[C@@H]2[C@@H](O)[C@H](O)C(C)(C)[C@@]2(O)[C@H](O)C[C@]23C[C@@](C)(O)[C@H](CC[C@@H]12)[C@H]3O,97.5,> 50,8.1,98.1,,
C=C1[C@@H]2CC[C@@H]3[C@@H](O)[C@@]2(C[C@@H](O)[C@@]2(O)[C@H]1C[C@H](O)C2(C)C)C[C@@]3(C)O,,,> 40,,Non-Toxic,Non-Toxic
CC(=O)O[C@@H]1C[C@]23C[C@@](C)(OC(C)=O)[C@H](CC[C@H]2[C@@](C)(O)[C@@H]2[C@@H]4O[C@@H]4C(C)(C)[C@@]12O)[C@H]3O,99.7,> 50,10.1,98.9,,
C=C1[C@@H]2[C@@H](OC)[C@H](O)C(C)(C)[C@@]2(O)[C@H](O)C[C@]23C[C@@](C)(O)[C@H](CC[C@@H]12)[C@H]3O,,,> 40,,Non-Toxic,Non-Toxic
CO[C@H]1[C@H](O)C(C)(C)[C@@]2(O)[C@H](O)C[C@]34C[C@@](C)(O)[C@H](CC[C@H]3[C@@](C)(O)[C@H]12)[C@H]4O,,,> 40,,Non-Toxic,Non-Toxic
C=C1[C@@H]2[C@@H](O)[C@H](O)C(C)(C)[C@@]2(O)[C@H](OC(C)=O)C[C@]23C=C(C)[C@H](CC[C@@H]12)[C@H]3O,,,> 40,,Non-Toxic,Non-Toxic
CC(=O)O[C@@H]1[C@H]2CC[C@H]3[C@@](C)(O)[C@@H]4[C@@H]5O[C@@H]5C(C)(C)[C@@]4(O)[C@H](O)C[C@@]13C[C@@]2(C)O,,,> 40,,Non-Toxic,Non-Toxic
CO[C@H]1[C@H](O)C(C)(C)[C@@]2(O)[C@H](OC(C)=O)C[C@]34C[C@@](C)(O)[C@H](CC[C@H]3[C@@](C)(O)[C@H]12)[C@H]4O[C@H]1[C@H](O)C(C)(C)[C@@]2(O)[C@H](OC(C)=O)C[C@]34C[C@@](C)(O)[C@H](CC[C@H]3[C@@](C)(O)[C@H]12)[C@H]4O,,,> 40,,Non-Toxic,Non-Toxic
C=C1[C@@H]2CC[C@@H]3C[C@@]2(C[C@@H](OC(C)=O)[C@@]2(O)[C@H]1C[C@H](O)C2(C)C)C[C@@]3(C)O,,,> 40,,Non-Toxic,Non-Toxic
CO[C@H]1[C@H](O)C(C)(C)[C@@]2(O)[C@H](OC(C)=O)C[C@]34C[C@@](C)(O)[C@H](CC[C@H]3[C@@](C)(O)[C@H]12)[C@H]4O,97.3,> 50,4.6,98.3,,
CC(=O)O[C@@H]1C[C@]23C[C@@](C)(O)[C@H](CC[C@H]2[C@@](C)(O)[C@@H]2C[C@H](O)C(C)(C)[C@@]12O)[C@H]3O,,,> 40,,Non-Toxic,Non-Toxic
CO[C@@H]1[C@H]2C(C)=C3CC[C@@H]4[C@@H](O)[C@@]3(C[C@@H](OC(C)=O)[C@]2(O)C(C)(C)[C@H]1O)C[C@@]4(C)O,,,> 40,,Non-Toxic,Non-Toxic
CC(=O)O[C@@H]1C[C@]23C[C@@](C)(O)[C@H](CC[C@H]2[C@@](C)(O)[C@@H]2[C@@H](O)[C@H](O)C(C)(C)[C@@]12O)[C@H]3O,99.8,> 50,9.3,98.8,,
CO[C@@H]1[C@H]2[C@@H](C)[C@]34CC[C@H]5C(C)=C[C@]3(C[C@@H](OC(C)=O)[C@]2(O4)C(C)(C)[C@H]1O)[C@@H]5O,,,> 40,,Non-Toxic,Non-Toxic
CC(=O)O[C@@H]1C[C@]23C[C@@](C)(O)[C@H](CC[C@H]2[C@@](C)(O)[C@@H]2[C@@H]4O[C@@H]4C(C)(C)[C@@]12O)[C@H]3O,93.6,> 50,2.8,101,,
